Screening results as filed in PubChem.
Compounds with a hit are over-represented: about 1.5% of the library has one in this group of screens.
CHT inh: inhibitors of human choline transporter CHT | High affinity choline transporter 1 (Homo sapiens), Q9GZV3 | CHT-expressing cells, membrane potential dye, choline response; hits give low values | B-score at 10 µM | 0.86% of 310,000 active | AID 488975, 2010;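 active = B-score over 3 SD under the library average, and starting fluorescence ratio not unusually high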;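 also: choline stimulus applied at its EC90 after an EC20 pre-addition; B-score computed on integrated fluorescence ratio after choline addition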
Target sequence (Q9GZV3 whole entry, looked up): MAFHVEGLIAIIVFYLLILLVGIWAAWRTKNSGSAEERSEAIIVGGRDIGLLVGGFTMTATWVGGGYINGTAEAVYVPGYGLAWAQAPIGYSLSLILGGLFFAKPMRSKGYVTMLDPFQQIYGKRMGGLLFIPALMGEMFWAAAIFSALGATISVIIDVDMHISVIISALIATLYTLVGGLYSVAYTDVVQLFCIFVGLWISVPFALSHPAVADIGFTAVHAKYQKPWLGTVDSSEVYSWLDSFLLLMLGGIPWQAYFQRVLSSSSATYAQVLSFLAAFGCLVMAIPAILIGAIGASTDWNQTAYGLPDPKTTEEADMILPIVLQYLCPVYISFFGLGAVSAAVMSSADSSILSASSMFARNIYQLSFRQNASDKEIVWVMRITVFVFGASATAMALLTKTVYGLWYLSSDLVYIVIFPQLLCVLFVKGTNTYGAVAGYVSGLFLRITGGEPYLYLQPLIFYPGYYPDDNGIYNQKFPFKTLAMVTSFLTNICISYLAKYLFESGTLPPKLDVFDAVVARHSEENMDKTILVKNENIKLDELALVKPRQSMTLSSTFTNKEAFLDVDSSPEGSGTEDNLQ
T cell modulator: modulators of CD8 T cell-vesicle binding, primary screen, mouse 2C CD8+ T cells, flow cytometry; 0.068% of 330,000 active; 2C CD8+ T cell-vesicle binding; hits give low values; response (vesicle binding), % at 7 µM; AID 2052, 2009;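 active = response, share of CD8 T cells binding vesicles, and their 90th percentile fluorescence all below set limits, cut at about 80% in these data, passing the limit was not always enough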;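 also: values below 100% mean blocked vesicle binding to the CD8+ T cells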
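incubation = binding step 1.5 h, 37 °C, antibody labelling 20 min, ice | test system = 2C mouse CD8+ T cells | read-out basis = percent CD8+ FL2 mean versus row control | controls = Peptide-free naked vesicles (low) and QL9 vesicles with 0.7% DMSO vehicle (high) | detection = flow cytometry of vesicle-bound cells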
CHT allo act: CHT positive allosteric modulators, primary screen, cell-based, membrane potential dye, choline EC20; High affinity choline transporter 1 (Homo sapiens), Q9GZV3; CHT-expressing cells; hits give high values; LV-AA mutant CHT in HEK293 cells; B-score at 10 µM; 0.49% of 310,000 active; AID 488977, 2010;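 active = initial fluorescence not abnormally high and integrated response B-score, plate-corrected, over 3 SD above library mean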
VLA-4 inh: inhibition in human VLA-4 binding assay, primary screen, VLA-4 allosteric modulator project, MLPCN library, flow cytometry, VLA-4 expressing cells. Integrin alpha-4 (Homo sapiens), P13612. ligand binding flow cytometry. inhibition, % (about 7 µM as worked out from the volumes in the protocol). 0.2% of 330,000 active. AID 2557, 2010; in the data active = inhibition above about 50%
CHT act confirm: CHT activators, confirmation, cell-based, membrane potential dye, duplicate | shares compounds with CHT allo act | CHT-expressing cells, membrane potential dye fluorescence (FDSS); % of choline EC20–EC90 response window; HEK293 expressing CHT LV-AA mutant; choline added at its EC20 | activation, % at 10 µM | 91% of 2,500 active | AID 504833, 2011;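 active = primary screen active, with duplicate mean activation above negative control mean plus 3 SD, cut at about 11% in these data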
HEK293 MP dye: membrane potential response in parental HEK293 cells, counter-screen for CHT activator project, cell-based, membrane potential dye; shares compounds with CHT allo act; membrane potential dye fluorescence (FDSS); measured after EC20 choline addition; ratio readout change at 10 µM, hits read low; 62% of 2,500 active; AID 623908, 2012;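 active = duplicate-averaged ratio beyond 3 SD from buffer wells, up or down, though filed actives are nearly all decreases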
* marks the source's active call; other numbers are inactive results; i = inactive; x = no result given.

SMILES	CHT inh	T cell modulator	CHT allo act	VLA-4 inh	CHT act confirm	HEK293 MP dye
C=CCOC(=O)c1ccc(-n2cnc(C)n2)nc1	i	164	i	-1	x	x
CCOc1ccccc1NC(=O)CSc1nc2cccnc2n1C	i	451	i	6	x	x
CC(=O)Nc1ccc(-c2nc3cc(Cl)ccc3o2)cc1	i	452	i	-34	x	x
Cc1ccc(S(=O)(=O)NCC(=O)N2CCN(c3ccc(F)cc3)CC2)cc1	i	393	i	4	x	x
COC(=O)/C(C#N)=C/c1c(N2CCN(C)CC2)nc2ccccn2c1=O	i	221	7.3*	10	48*	-56*
CN(C)c1ccc2c3c(ccc(N(C)C)c13)C(=O)OC2	i	241	7.3*	7	80*	-96*
Cc1cc([N+](=O)[O-])cc2c1-c1ncccc1C2=Nc1ccccc1	i	218	i	19	x	x
O=C(Cc1cccs1)N(Cc1ccco1)C1(C(=O)NC2CCCC2)CCCCC1	i	392	10*	5	41*	i
CCn1cnc2cc(NCc3ccncc3)ccc21	i	577	i	2	49*	-38*
CCOC(=O)c1cnc2ccc(Cl)cc2c1NCCN(C)C	i	140	i	-3	27*	-39*
FC(F)Sc1ccc(-n2c(-c3ccc(Cl)cc3)c[n+]3c2CCC3)cc1	i	542	6.3*	0	30*	-35*
Cc1cc2ccccc2n1CCNC(=O)C1CCCC1	i	84	i	-2	2	i
O/N=C/c1ccc2cccc(OCc3ccccc3)c2n1	i	225	i	-7	x	x
Cc1cccc(CS(=O)(=O)c2ncc(Cl)c(C(=O)Nc3c(C)cccc3C)n2)c1	i	217	i	-4	x	x
CCCCN(C(=O)C1CC(=O)N(c2ccc(OC)cc2OC)C1)c1c(N)n(CC(C)C)c(=O)[nH]c1=O (centres undefined)	i	200	i	-1	x	x
CCCCn1nc(C(=O)N2CCN(S(=O)(=O)c3ccccc3)CC2)c2ccccc2c1=O	i	137	i	5	x	x
CC(NS(=O)(=O)c1c(N)n(C)c(=O)n(C)c1=O)c1ccccc1 (centres undefined)	i	290	i	-4	x	x
Cc1ccc(-c2nc3ncccn3c2NC2CCCC2)o1	i	248	i	7	x	x
O=C(NC1CCCC1)C(c1ccsc1)N(Cc1ccccc1)C(=O)Cc1cccs1 (centres undefined)	i	178	6.9*	17	43*	i
O=C(NCCCN1CCN(CCCNC(=O)c2cccc(Cl)c2)CC1)c1cccc(Cl)c1	i	182	i	7	28*	i
O=C(CSc1nnc(CNC(=O)c2cccs2)o1)Nc1ccccc1C(F)(F)F	i	223	i	0	x	x
CCCn1nc(NS(=O)(=O)c2cccc3nonc23)c2cc3cc(C)ccc3nc21	i	402	i	-8	x	x
COc1ccc(-n2c(-c3ccc(Br)cc3)c[n+]3c2CCC3)cc1	i	129	i	14	x	x
C[C@@H]1CC=C[C@H]2[C@H]1C(=O)N(Cc1ccccc1)[C@H]2c1cccc([N+](=O)[O-])c1	i	186	6.3*	12	26*	i
Cc1noc(C)c1CSc1nc2ccccc2c(=O)n1-c1ccccc1	i	313	9.3*	11	35*	i
SMILES	CHT inh	T cell modulator	CHT allo act	VLA-4 inh	CHT act confirm	HEK293 MP dye
CCCCCCCCCCOC(=O)Cn1c(COc2ccccc2OC)[n+](C)c2ccccc21	i	113	19*	6	91*	-37*
CCc1nnc(NC(=O)CSc2nnc3nc(C)cc(C)n23)s1	i	179	8.5*	0	52*	-61*
C=CCn1c(NCc2ccco2)nc2ccccc21	i	340	i	-3	x	x
CN(C)CC(CCCCC(CN(C)C)C(=O)c1ccccc1)C(=O)c1ccccc1 (centres undefined)	i	482	8.4*	x	29*	i
COc1ccccc1C(CNC(=O)c1cccc(S(=O)(=O)NCc2ccccc2)c1)N(C)C (centres undefined)	i	285	i	24	x	x
COc1ccccc1CNC(=O)COC(=O)C1CCN(S(=O)(=O)c2ccc(C)c(C)c2)CC1	i	582	i	-4	x	x
CCCCN(CC)CCCNC(=O)c1cc2cc3ccc(OC)cc3nc2o1	i	143	i	15	x	x
CCC(=O)Nc1cccc(-c2cn3ccccc3n2)c1	i	328	i	39	45*	-42*
CN1CCN(C(=O)c2cc(C(C)(C)C)cc(C(C)(C)C)c2)CC1	i	204	i	5	x	x
COc1cccc(-c2cn(C[C@H]3CC[C@@H]([C@@H]4CC[C@H](Cn5cc(-c6cccc(OC)c6)nn5)O4)O3)nn2)c1	i	292	7*	-2	15*	i
CCOc1ccc(Cc2c(Cl)nc(SC)nc2N(C)C)cc1	i	269	6.4*	-5	28*	i
COc1cnc(-c2ccccn2)nc1N(C)C	i	187	i	-2	33*	-36*
COc1ccc(-c2c(C(C)=O)c(C)nc3sc4c(=N)n(N)cnc4c23)cc1	i	618	6.7*	-10	41*	-38*
COc1ccccc1CNC(=O)COc1cc2c(c3oc(=O)cc(C)c13)CCC(C)(C)O2	i	224	i	2	24*	i
COc1ccc(NS(=O)(=O)c2ccc(NC(=O)c3ccccc3)cc2)nn1	i	172	i	13	x	x
COc1cccc(OCC(O)CN2CCC(CN3C(=O)c4cccc5cccc(c45)C3=O)CC2)c1 (centres undefined)	i	162	i	16	x	x
NC(=O)/C(=C/c1cccnc1)NC(=O)c1ccccc1	i	286	i	14	x	x
Cc1cccc(-c2nnc(SCc3ccc(C#N)cc3)n2Cc2ccco2)c1	i	360	i	13	x	x
Cc1ccc(CN2CCN(Cc3ccc4cc(F)ccc4n3)CC2CCO)o1 (centres undefined)	i	308	i	0	x	x
O=C(Nc1ccccc1C(=O)NCCCN1CCOCC1)c1cccc([N+](=O)[O-])c1	i	63	6.3*	2	50*	-59*
CCN1CCCC1CNC(=O)COc1cc(=O)n(C)c2ccccc12 (centres undefined)	i	793	7.2*	-3	43*	-39*
COc1cc2c(cc1OC)C(C)N(C(=O)c1cc3c(C)cc(C)cc3[nH]1)CC2 (centres undefined)	i	246	i	-3	x	x
CN=Cc1c(NC)nc2c(C)cccn2c1=O	i	269	9.3*	20	43*	-27*
